Measurements as given in ChEMBL document CHEMBL1781989, “Novel β-carboline-tripeptide conjugates attenuate mesenteric ischemia/reperfusion injury in the rat” (2011).
Non-standard residues stand in square brackets, D forms with d. Residues, ends and D or L forms follow the SMILES beside them. Tpi = O=C(O)[C@@H]1Cc2c([nH]c3ccccc23)CN1

Tested on: Mus musculus
Assay: Antiinflammatory activity in po dosed ICR mouse assessed as inhibition of xylene-induced ear edema administered 30 mins before xylene challenge measured after 2 hrs
Assay type: functional, organism-based
In short: (§1)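 Male ICR mice (20 ± 2 g), randomised to test, vehicle (CMC) and aspirin (10 mg/kg oral) groups. Test agents given orally as CMC suspension. After 30 min, 0.03 mL xylene applied to both faces of the right ear, left ear as control. At 2 h mice were killed and 7 mm ear punches weighed. Edema is the right-minus-left weight, and inhibition is taken against vehicle.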

Structure (SMILES)	inhibition
C[C@H](NC(=O)[C@@H]1Cc2c([nH]c3ccccc23)CN1)C(=O)N[C@@H](Cc1ccccc1)C(=O)N[C@@H](Cc1c[nH]c2ccccc12)C(=O)O (H-[Tpi]AFW-OH)	Dose-dependent effect
N=C(N)NCCC[C@H](NC(=O)[C@@H]1Cc2c([nH]c3ccccc23)CN1)C(=O)N[C@@H](Cc1ccccc1)C(=O)N[C@@H](Cc1c[nH]c2ccccc12)C(=O)O (H-[Tpi]RFW-OH)	Dose-dependent effect
O=C(O)[C@H](Cc1c[nH]c2ccccc12)NC(=O)[C@H](Cc1ccccc1)NC(=O)[C@H](Cc1ccc(O)cc1)NC(=O)[C@@H]1Cc2c([nH]c3ccccc23)CN1 (H-[Tpi]YFW-OH)	Dose-dependent effect

Tested on: Mus musculus
Assay: Antiinflammatory activity in ICR mouse assessed as inhibition of xylene-induced ear edema at 0.05 mmol/kg, po administered 30 mins before xylene challenge measured after 2 hrs relative to control
Assay type: functional
In short: as §1

Structure (SMILES)	inhibition in vivo at 50 µmol/kg [%]
C[C@H](NC(=O)[C@@H]1Cc2c([nH]c3ccccc23)CN1)C(=O)N[C@@H](Cc1ccccc1)C(=O)N[C@@H](Cc1c[nH]c2ccccc12)C(=O)O (H-[Tpi]AFW-OH)	32.6
N=C(N)NCCC[C@H](NC(=O)[C@@H]1Cc2c([nH]c3ccccc23)CN1)C(=O)N[C@@H](Cc1ccccc1)C(=O)N[C@@H](Cc1c[nH]c2ccccc12)C(=O)O (H-[Tpi]RFW-OH)	11.3
O=C(O)[C@H](Cc1c[nH]c2ccccc12)NC(=O)[C@H](Cc1ccccc1)NC(=O)[C@H](Cc1ccc(O)cc1)NC(=O)[C@@H]1Cc2c([nH]c3ccccc23)CN1 (H-[Tpi]YFW-OH)	16.2

Tested on: Mus musculus
Assay: Analgesic activity in ICR mouse assessed as increase in pain threshold at 0.15 mmol/kg, po after 120 mins by tail flick method (reference value: 8.09 +/- 13.28 %)
Assay type: functional

Structure (SMILES)	Activity [%]
CC(C)C[C@H](N)C(=O)N[C@@H](Cc1ccccc1)C(=O)N[C@@H](Cc1c[nH]c2ccccc12)C(=O)O (H-Leu-Phe-Trp-OH)	18.92
C[C@H](NC(=O)[C@@H]1Cc2c([nH]c3ccccc23)CN1)C(=O)N[C@@H](Cc1ccccc1)C(=O)N[C@@H](Cc1c[nH]c2ccccc12)C(=O)O (H-[Tpi]AFW-OH)	42.03
N=C(N)NCCC[C@H](NC(=O)[C@@H]1Cc2c([nH]c3ccccc23)CN1)C(=O)N[C@@H](Cc1ccccc1)C(=O)N[C@@H](Cc1c[nH]c2ccccc12)C(=O)O (H-[Tpi]RFW-OH)	37.12
O=C(O)[C@H](Cc1c[nH]c2ccccc12)NC(=O)[C@H](Cc1ccccc1)NC(=O)[C@H](Cc1ccc(O)cc1)NC(=O)[C@@H]1Cc2c([nH]c3ccccc23)CN1 (H-[Tpi]YFW-OH)	30.25

Tested on: Mus musculus
Assay: Analgesic activity in ICR mouse assessed as increase in pain threshold at 0.15 mmol/kg, po after 30 mins by tail flick method (reference value: 5.03 +/- 10.26 %)
Assay type: functional

Structure (SMILES)	Activity [%]
CC(C)C[C@H](N)C(=O)N[C@@H](Cc1ccccc1)C(=O)N[C@@H](Cc1c[nH]c2ccccc12)C(=O)O (H-Leu-Phe-Trp-OH)	25.38
C[C@H](NC(=O)[C@@H]1Cc2c([nH]c3ccccc23)CN1)C(=O)N[C@@H](Cc1ccccc1)C(=O)N[C@@H](Cc1c[nH]c2ccccc12)C(=O)O (H-[Tpi]AFW-OH)	37.58
N=C(N)NCCC[C@H](NC(=O)[C@@H]1Cc2c([nH]c3ccccc23)CN1)C(=O)N[C@@H](Cc1ccccc1)C(=O)N[C@@H](Cc1c[nH]c2ccccc12)C(=O)O (H-[Tpi]RFW-OH)	38.16
O=C(O)[C@H](Cc1c[nH]c2ccccc12)NC(=O)[C@H](Cc1ccccc1)NC(=O)[C@H](Cc1ccc(O)cc1)NC(=O)[C@@H]1Cc2c([nH]c3ccccc23)CN1 (H-[Tpi]YFW-OH)	35.75

Tested on: Mus musculus
Assay: Analgesic activity in ICR mouse assessed as increase in pain threshold at 0.15 mmol/kg, po after 150 mins by tail flick method (reference value: 9.02 +/- 12.19 %)
Assay type: functional

Structure (SMILES)	Activity [%]
CC(C)C[C@H](N)C(=O)N[C@@H](Cc1ccccc1)C(=O)N[C@@H](Cc1c[nH]c2ccccc12)C(=O)O (H-Leu-Phe-Trp-OH)	9.77
C[C@H](NC(=O)[C@@H]1Cc2c([nH]c3ccccc23)CN1)C(=O)N[C@@H](Cc1ccccc1)C(=O)N[C@@H](Cc1c[nH]c2ccccc12)C(=O)O (H-[Tpi]AFW-OH)	28.79
N=C(N)NCCC[C@H](NC(=O)[C@@H]1Cc2c([nH]c3ccccc23)CN1)C(=O)N[C@@H](Cc1ccccc1)C(=O)N[C@@H](Cc1c[nH]c2ccccc12)C(=O)O (H-[Tpi]RFW-OH)	29.38
O=C(O)[C@H](Cc1c[nH]c2ccccc12)NC(=O)[C@H](Cc1ccccc1)NC(=O)[C@H](Cc1ccc(O)cc1)NC(=O)[C@@H]1Cc2c([nH]c3ccccc23)CN1 (H-[Tpi]YFW-OH)	28.87

Tested on: Mus musculus
Assay: Antiinflammatory activity in ICR mouse assessed as inhibition of xylene-induced ear edema at 0.10 mmol/kg, po administered 30 mins before xylene challenge measured after 2 hrs relative to control
Assay type: functional
In short: as §1

Structure (SMILES)	inhibition in vivo at 100 µmol/kg [%]
C[C@H](NC(=O)[C@@H]1Cc2c([nH]c3ccccc23)CN1)C(=O)N[C@@H](Cc1ccccc1)C(=O)N[C@@H](Cc1c[nH]c2ccccc12)C(=O)O (H-[Tpi]AFW-OH)	44.8
N=C(N)NCCC[C@H](NC(=O)[C@@H]1Cc2c([nH]c3ccccc23)CN1)C(=O)N[C@@H](Cc1ccccc1)C(=O)N[C@@H](Cc1c[nH]c2ccccc12)C(=O)O (H-[Tpi]RFW-OH)	26.5
O=C(O)[C@H](Cc1c[nH]c2ccccc12)NC(=O)[C@H](Cc1ccccc1)NC(=O)[C@H](Cc1ccc(O)cc1)NC(=O)[C@@H]1Cc2c([nH]c3ccccc23)CN1 (H-[Tpi]YFW-OH)	32.9

Tested on: Mus musculus
Assay: Analgesic activity in ICR mouse assessed as increase in pain threshold at 0.15 mmol/kg, po after 180 mins by tail flick method (reference value: 8.75 +/- 9.73 %)
Assay type: functional

Structure (SMILES)	Activity [%]
CC(C)C[C@H](N)C(=O)N[C@@H](Cc1ccccc1)C(=O)N[C@@H](Cc1c[nH]c2ccccc12)C(=O)O (H-Leu-Phe-Trp-OH)	7.98
C[C@H](NC(=O)[C@@H]1Cc2c([nH]c3ccccc23)CN1)C(=O)N[C@@H](Cc1ccccc1)C(=O)N[C@@H](Cc1c[nH]c2ccccc12)C(=O)O (H-[Tpi]AFW-OH)	19.22
N=C(N)NCCC[C@H](NC(=O)[C@@H]1Cc2c([nH]c3ccccc23)CN1)C(=O)N[C@@H](Cc1ccccc1)C(=O)N[C@@H](Cc1c[nH]c2ccccc12)C(=O)O (H-[Tpi]RFW-OH)	21.55
O=C(O)[C@H](Cc1c[nH]c2ccccc12)NC(=O)[C@H](Cc1ccccc1)NC(=O)[C@H](Cc1ccc(O)cc1)NC(=O)[C@@H]1Cc2c([nH]c3ccccc23)CN1 (H-[Tpi]YFW-OH)	20.94

Tested on: Mus musculus
Assay: Analgesic activity in ICR mouse assessed as increase in pain threshold at 0.15 mmol/kg, po after 60 mins by tail flick method (reference value: 7.45 +/- 8.03 %)
Assay type: functional

Structure (SMILES)	Activity [%]
CC(C)C[C@H](N)C(=O)N[C@@H](Cc1ccccc1)C(=O)N[C@@H](Cc1c[nH]c2ccccc12)C(=O)O (H-Leu-Phe-Trp-OH)	28.79
C[C@H](NC(=O)[C@@H]1Cc2c([nH]c3ccccc23)CN1)C(=O)N[C@@H](Cc1ccccc1)C(=O)N[C@@H](Cc1c[nH]c2ccccc12)C(=O)O (H-[Tpi]AFW-OH)	48.23
N=C(N)NCCC[C@H](NC(=O)[C@@H]1Cc2c([nH]c3ccccc23)CN1)C(=O)N[C@@H](Cc1ccccc1)C(=O)N[C@@H](Cc1c[nH]c2ccccc12)C(=O)O (H-[Tpi]RFW-OH)	35.13
O=C(O)[C@H](Cc1c[nH]c2ccccc12)NC(=O)[C@H](Cc1ccccc1)NC(=O)[C@H](Cc1ccc(O)cc1)NC(=O)[C@@H]1Cc2c([nH]c3ccccc23)CN1 (H-[Tpi]YFW-OH)	41.18

Tested on: Mus musculus
Assay: Analgesic activity in ICR mouse assessed as increase in pain threshold at 0.15 mmol/kg, po after 90 mins by tail flick method (reference value: 7.53 +/- 11.54 %)
Assay type: functional

Structure (SMILES)	Activity [%]
CC(C)C[C@H](N)C(=O)N[C@@H](Cc1ccccc1)C(=O)N[C@@H](Cc1c[nH]c2ccccc12)C(=O)O (H-Leu-Phe-Trp-OH)	20.13
C[C@H](NC(=O)[C@@H]1Cc2c([nH]c3ccccc23)CN1)C(=O)N[C@@H](Cc1ccccc1)C(=O)N[C@@H](Cc1c[nH]c2ccccc12)C(=O)O (H-[Tpi]AFW-OH)	46.48
N=C(N)NCCC[C@H](NC(=O)[C@@H]1Cc2c([nH]c3ccccc23)CN1)C(=O)N[C@@H](Cc1ccccc1)C(=O)N[C@@H](Cc1c[nH]c2ccccc12)C(=O)O (H-[Tpi]RFW-OH)	46.08
O=C(O)[C@H](Cc1c[nH]c2ccccc12)NC(=O)[C@H](Cc1ccccc1)NC(=O)[C@H](Cc1ccc(O)cc1)NC(=O)[C@@H]1Cc2c([nH]c3ccccc23)CN1 (H-[Tpi]YFW-OH)	43.23

Tested on: Mus musculus
Assay: Antiinflammatory activity in ICR mouse assessed as inhibition of xylene-induced ear edema at 0.15 mmol/kg, po administered 30 mins before xylene challenge measured after 2 hrs relative to control
Assay type: functional
In short: as §1

Structure (SMILES)	inhibition in vivo at 150 µmol/kg [%]
C[C@H](NC(=O)[C@@H]1Cc2c([nH]c3ccccc23)CN1)C(=O)N[C@@H](Cc1ccccc1)C(=O)N[C@@H](Cc1c[nH]c2ccccc12)C(=O)O (H-[Tpi]AFW-OH)	52.7
N=C(N)NCCC[C@H](NC(=O)[C@@H]1Cc2c([nH]c3ccccc23)CN1)C(=O)N[C@@H](Cc1ccccc1)C(=O)N[C@@H](Cc1c[nH]c2ccccc12)C(=O)O (H-[Tpi]RFW-OH)	57
O=C(O)[C@H](Cc1c[nH]c2ccccc12)NC(=O)[C@H](Cc1ccccc1)NC(=O)[C@H](Cc1ccc(O)cc1)NC(=O)[C@@H]1Cc2c([nH]c3ccccc23)CN1 (H-[Tpi]YFW-OH)	50.9
